Consider two compounds from ChEMBL document CHEMBL4007404, “Identification of High-Potency Human TLR8 and Dual TLR7/TLR8 Agonists in Pyrimidine-2,4-diamines” (J Med Chem, 2017).

Molecules are shown by their SMILES. Calls of active or inactive are those of the source. The rule behind the calls is not given here.

Data set [1] has as its target T1, Toll-like receptor 7 (Homo sapiens) (UniProt Q9NYK1).
T1 sequence (whole entry): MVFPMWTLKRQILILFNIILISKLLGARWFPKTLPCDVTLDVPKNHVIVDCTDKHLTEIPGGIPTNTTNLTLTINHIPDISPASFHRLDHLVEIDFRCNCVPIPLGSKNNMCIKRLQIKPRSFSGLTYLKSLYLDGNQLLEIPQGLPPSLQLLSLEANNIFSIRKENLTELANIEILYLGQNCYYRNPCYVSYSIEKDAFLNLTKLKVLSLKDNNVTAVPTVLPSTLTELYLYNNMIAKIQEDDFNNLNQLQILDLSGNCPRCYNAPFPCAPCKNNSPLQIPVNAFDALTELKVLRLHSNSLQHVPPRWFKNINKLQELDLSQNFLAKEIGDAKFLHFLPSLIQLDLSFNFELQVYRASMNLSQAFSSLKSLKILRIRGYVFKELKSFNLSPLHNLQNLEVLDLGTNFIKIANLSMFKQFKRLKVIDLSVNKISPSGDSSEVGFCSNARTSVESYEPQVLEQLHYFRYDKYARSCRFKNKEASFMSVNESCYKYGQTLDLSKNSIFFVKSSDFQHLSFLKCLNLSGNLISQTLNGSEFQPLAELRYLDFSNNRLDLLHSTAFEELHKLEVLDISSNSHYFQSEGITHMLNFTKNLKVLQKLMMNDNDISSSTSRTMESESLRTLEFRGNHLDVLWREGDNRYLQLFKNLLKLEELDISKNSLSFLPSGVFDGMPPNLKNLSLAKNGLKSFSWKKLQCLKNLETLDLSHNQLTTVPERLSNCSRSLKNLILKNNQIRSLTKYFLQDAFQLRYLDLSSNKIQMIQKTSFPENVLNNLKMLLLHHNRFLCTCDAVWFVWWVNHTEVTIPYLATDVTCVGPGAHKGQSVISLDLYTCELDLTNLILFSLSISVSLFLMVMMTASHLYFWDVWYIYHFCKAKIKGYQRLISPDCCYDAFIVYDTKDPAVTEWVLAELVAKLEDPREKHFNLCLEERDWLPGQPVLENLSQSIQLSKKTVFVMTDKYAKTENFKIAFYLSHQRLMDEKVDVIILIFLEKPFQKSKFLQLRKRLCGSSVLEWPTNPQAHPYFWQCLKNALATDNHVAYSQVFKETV
Put plainly: Agonist activity at human TLR7 expressed in HEK293 cells co-expressing secreted alkaline phosphatase assessed as induction of NF-kappaB/AP-1 promoter activity by measuring increase in secreted alkaline phosphatase level by spectrophotometric method. In kind it is cell-based. The method, boiled down:
(§1)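 HEK293 cells stably co-transfected with the relevant human TLR (2, 3, 4, 5, 7, 8 or 9) plus an NF-κB/AP-1-driven secreted alkaline phosphatase reporter, kept in selection medium. Cells at ~10⁵ cells/ml were exposed to graded concentrations of stimuli in 384-well format, liquid-handler assisted. Supernatant sAP was read at 620 nm with an alkaline phosphatase-specific chromogen.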

For data set [2], the target named is T2, Toll-like receptor 8 (Homo sapiens) (UniProt Q9NR97).
T2 sequence (whole entry): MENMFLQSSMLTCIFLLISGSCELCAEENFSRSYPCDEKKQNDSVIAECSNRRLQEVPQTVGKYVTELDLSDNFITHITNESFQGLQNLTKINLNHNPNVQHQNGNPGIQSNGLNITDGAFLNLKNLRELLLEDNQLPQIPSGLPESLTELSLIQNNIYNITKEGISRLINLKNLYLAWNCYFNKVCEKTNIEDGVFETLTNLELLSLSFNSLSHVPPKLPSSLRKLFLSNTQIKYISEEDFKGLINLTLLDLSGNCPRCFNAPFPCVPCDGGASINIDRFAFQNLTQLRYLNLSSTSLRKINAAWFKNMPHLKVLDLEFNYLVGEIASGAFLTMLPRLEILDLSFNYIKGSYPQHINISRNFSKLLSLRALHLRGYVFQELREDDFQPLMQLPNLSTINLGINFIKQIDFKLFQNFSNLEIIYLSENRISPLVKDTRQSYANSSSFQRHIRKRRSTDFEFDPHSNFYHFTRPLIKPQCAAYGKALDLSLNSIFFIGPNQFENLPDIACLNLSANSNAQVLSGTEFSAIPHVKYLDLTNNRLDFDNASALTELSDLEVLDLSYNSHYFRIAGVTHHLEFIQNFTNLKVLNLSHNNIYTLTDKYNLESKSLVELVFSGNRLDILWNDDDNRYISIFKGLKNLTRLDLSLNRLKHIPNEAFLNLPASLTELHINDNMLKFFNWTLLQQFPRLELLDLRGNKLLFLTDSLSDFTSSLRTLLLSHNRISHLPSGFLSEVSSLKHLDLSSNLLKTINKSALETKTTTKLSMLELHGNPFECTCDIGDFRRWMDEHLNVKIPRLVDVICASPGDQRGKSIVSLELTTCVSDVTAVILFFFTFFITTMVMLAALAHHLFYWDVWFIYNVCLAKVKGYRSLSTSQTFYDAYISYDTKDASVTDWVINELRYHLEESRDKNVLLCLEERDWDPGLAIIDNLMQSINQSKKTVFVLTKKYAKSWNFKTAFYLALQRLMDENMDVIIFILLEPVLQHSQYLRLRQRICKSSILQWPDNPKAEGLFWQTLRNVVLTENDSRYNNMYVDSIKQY
The experiment in a line: Agonist activity at human TLR8 expressed in HEK293 cells co-expressing secreted alkaline phosphatase assessed as induction of NF-kappaB/AP-1 promoter activity by measuring increase in secreted alkaline phosphatase level by spectrophotometric method. In kind it is cell-based. The method, boiled down:
as §1

The target of data set [3] is T1, Toll-like receptor 7 (Homo sapiens). Put plainly: Inhibition of human TLR7 expressed in HEK293 cells co-expressing secreted alkaline phosphatase assessed as NF-kappaB/AP-1 promoter activity by measuring increase in secreted alkaline phosphatase level at higher concentration by spectrophotometric method. In kind it is cell-based.
Data set [4] addresses T2, Toll-like receptor 8 (Homo sapiens). Put plainly: Inhibition of human TLR8 expressed in HEK293 cells co-expressing secreted alkaline phosphatase assessed as NF-kappaB/AP-1 promoter activity by measuring increase in secreted alkaline phosphatase level at higher concentration by spectrophotometric method. In kind it is cell-based.
The subject of the next data set is HEK293. Put plainly: Cytotoxicity against HEK293 cells expressing human TLR7 or TLR8 at 10^-4M. In kind it is cell-based. The note with it: hek293, 100 µM.
Data set [5] addresses T2, Toll-like receptor 8 (Homo sapiens). Put plainly: Agonist activity at TLR8 in human […] conventional dendritic cells assessed as upregulation of CD80 expression after 16 hrs by efluor 780 dye based flow cytometry. The method, boiled down: (§2)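 Human PBMCs were incubated with serial compound dilutions at 37 °C for 16 h, with DMSO controls. Cells were stained with eFluor780 viability dye, then lineage and DC antibodies plus CD80 PE, and fixed. 250,000 gated events were acquired. pDCs were gated as Live Lin⁻ CD123⁺ CD303⁺ CD304⁺ HLA-DR⁺. cDCs were gated as Lin⁻ CD1c⁺ CD141⁻ CD11c⁺ HLA-DR⁺ or Lin⁻ CD141⁺ CD1c⁻ HLA-DR⁺. Median fluorescence intensity was quantified.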

Data set [6] shares this target. The experiment in a line: Agonist activity at TLR8 in human CD141 positive conventional dendritic cells assessed as upregulation of CD80 expression after 16 hrs by efluor 780 dye based flow cytometry. In short, it runs like this: as §2
The target of data set [7] is T1, Toll-like receptor 7 (Homo sapiens). Put plainly: Agonist activity at TLR7 in human plasmacytoid dendritic cells assessed as upregulation of CD80 expression after 16 hrs by efluor 780 dye based flow cytometry. The method, boiled down:
as §2

The target is the same in data set [8]. Put plainly: Agonist activity at human TLR7 expressed in HEK293 cells co-expressing secreted alkaline phosphatase assessed as induction of NF-kappaB/AP-1 promoter activity by measuring increase in secreted alkaline phosphatase level at 100 uM by spectrophotometric method. In kind it is cell-based.
For data set [9], the target named is Toll-like receptor 2 (Homo sapiens) (UniProt O60603). Put plainly: Activity at human TLR2 expressed in HEK293 cells co-expressing secreted alkaline phosphatase assessed as induction of NF-kappaB/AP-1 promoter activity by measuring increase in secreted alkaline phosphatase level by spectrophotometric method. In kind it is cell-based. The method, boiled down: as §1
Toll-like receptor 2 (Homo sapiens), sequence (O60603 whole entry): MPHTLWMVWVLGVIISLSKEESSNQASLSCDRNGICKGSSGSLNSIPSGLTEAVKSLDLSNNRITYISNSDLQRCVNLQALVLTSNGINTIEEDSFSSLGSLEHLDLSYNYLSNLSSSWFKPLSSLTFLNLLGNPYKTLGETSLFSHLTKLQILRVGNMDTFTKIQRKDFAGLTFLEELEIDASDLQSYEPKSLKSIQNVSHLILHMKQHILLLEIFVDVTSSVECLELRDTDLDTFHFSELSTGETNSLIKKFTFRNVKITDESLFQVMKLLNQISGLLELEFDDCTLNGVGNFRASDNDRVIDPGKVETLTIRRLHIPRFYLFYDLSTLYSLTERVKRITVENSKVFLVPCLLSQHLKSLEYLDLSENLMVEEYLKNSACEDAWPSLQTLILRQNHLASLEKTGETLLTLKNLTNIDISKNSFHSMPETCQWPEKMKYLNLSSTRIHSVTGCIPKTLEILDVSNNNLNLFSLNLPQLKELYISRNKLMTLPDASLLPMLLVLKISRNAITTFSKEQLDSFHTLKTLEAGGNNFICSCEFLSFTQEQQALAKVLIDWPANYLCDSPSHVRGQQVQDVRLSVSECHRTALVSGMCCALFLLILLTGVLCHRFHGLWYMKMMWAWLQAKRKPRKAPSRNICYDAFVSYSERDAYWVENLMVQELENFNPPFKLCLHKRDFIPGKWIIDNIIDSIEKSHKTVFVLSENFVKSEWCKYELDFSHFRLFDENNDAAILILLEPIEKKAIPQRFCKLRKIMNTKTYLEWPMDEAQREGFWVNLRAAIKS

For data set [10], the target named is Toll-like receptor 3 (Homo sapiens) (UniProt O15455). The experiment in a line: Activity at human TLR3 expressed in HEK293 cells co-expressing secreted alkaline phosphatase assessed as induction of NF-kappaB/AP-1 promoter activity by measuring increase in secreted alkaline phosphatase level by spectrophotometric method. In kind it is cell-based. In short, it runs like this:
as §1

The target of data set [11] is Toll-like receptor 4 (Homo sapiens) (UniProt O00206). The experiment in a line: Activity at human TLR4 expressed in HEK293 cells co-expressing secreted alkaline phosphatase assessed as induction of NF-kappaB/AP-1 promoter activity by measuring increase in secreted alkaline phosphatase level by spectrophotometric method. In kind it is cell-based. The method, boiled down:
as §1

Data set [12] has as its target Toll-like receptor 5 (Homo sapiens) (UniProt O60602). Put plainly: Activity at human TLR5 expressed in HEK293 cells co-expressing secreted alkaline phosphatase assessed as induction of NF-kappaB/AP-1 promoter activity by measuring increase in secreted alkaline phosphatase level by spectrophotometric method. In kind it is cell-based. In short, it runs like this:
as §1

The target of data set [13] is T3, Toll-like receptor 9 (Homo sapiens) (UniProt Q9NR96).
T3 sequence (whole entry): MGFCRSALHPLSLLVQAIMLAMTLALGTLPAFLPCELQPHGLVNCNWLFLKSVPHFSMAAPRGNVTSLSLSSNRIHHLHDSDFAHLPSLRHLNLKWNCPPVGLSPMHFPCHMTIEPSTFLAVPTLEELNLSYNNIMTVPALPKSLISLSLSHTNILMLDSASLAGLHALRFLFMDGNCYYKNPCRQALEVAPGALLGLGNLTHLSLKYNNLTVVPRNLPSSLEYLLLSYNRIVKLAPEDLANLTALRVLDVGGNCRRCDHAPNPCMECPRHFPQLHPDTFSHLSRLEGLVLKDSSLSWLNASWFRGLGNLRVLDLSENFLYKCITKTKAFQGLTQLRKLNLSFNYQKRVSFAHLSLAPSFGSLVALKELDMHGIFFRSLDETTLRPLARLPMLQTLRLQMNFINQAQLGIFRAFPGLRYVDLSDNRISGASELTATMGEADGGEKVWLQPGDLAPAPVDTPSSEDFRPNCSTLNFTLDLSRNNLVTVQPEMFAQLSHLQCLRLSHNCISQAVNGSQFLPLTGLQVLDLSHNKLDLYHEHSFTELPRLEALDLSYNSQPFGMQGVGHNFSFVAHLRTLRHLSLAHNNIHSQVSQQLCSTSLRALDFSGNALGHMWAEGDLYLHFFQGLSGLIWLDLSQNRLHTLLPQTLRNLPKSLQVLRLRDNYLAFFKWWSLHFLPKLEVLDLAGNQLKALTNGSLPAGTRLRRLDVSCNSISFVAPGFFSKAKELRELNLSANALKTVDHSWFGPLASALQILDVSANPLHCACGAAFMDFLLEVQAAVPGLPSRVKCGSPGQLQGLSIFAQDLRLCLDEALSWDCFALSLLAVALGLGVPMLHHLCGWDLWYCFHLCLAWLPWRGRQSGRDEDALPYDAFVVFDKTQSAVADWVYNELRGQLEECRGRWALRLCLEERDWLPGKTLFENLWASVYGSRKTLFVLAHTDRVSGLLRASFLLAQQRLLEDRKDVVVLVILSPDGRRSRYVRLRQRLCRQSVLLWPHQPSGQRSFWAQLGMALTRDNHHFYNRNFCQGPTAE
Put plainly: Activity at human TLR9 expressed in HEK293 cells co-expressing secreted alkaline phosphatase assessed as induction of NF-kappaB/AP-1 promoter activity by measuring increase in secreted alkaline phosphatase level by spectrophotometric method. In kind it is cell-based. The method, boiled down:
as §1

Toll-like receptor 4 (Homo sapiens), sequence (O00206 whole entry): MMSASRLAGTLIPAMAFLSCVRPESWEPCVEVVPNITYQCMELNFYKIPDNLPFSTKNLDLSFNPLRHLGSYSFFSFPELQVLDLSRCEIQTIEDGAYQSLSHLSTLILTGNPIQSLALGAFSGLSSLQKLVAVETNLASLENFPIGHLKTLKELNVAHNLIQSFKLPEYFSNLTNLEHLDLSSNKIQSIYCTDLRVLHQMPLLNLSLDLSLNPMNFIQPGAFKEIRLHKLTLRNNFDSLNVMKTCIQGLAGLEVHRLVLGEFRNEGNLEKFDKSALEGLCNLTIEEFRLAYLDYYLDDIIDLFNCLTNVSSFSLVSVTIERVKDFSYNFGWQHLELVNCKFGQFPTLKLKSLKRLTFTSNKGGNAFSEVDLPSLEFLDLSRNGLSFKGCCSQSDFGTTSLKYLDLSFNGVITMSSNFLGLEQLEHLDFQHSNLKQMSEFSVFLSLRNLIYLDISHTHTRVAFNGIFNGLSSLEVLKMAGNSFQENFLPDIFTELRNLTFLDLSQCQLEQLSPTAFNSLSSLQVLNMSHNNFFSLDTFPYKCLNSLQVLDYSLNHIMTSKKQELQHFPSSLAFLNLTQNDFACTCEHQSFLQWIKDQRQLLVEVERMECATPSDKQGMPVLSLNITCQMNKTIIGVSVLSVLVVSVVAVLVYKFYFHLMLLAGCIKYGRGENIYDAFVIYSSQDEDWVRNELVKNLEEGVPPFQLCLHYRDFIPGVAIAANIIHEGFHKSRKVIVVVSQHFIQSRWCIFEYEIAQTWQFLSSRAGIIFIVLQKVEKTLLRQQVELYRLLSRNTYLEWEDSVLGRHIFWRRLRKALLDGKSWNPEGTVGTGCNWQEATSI
Toll-like receptor 3 (Homo sapiens), sequence (O15455 whole entry): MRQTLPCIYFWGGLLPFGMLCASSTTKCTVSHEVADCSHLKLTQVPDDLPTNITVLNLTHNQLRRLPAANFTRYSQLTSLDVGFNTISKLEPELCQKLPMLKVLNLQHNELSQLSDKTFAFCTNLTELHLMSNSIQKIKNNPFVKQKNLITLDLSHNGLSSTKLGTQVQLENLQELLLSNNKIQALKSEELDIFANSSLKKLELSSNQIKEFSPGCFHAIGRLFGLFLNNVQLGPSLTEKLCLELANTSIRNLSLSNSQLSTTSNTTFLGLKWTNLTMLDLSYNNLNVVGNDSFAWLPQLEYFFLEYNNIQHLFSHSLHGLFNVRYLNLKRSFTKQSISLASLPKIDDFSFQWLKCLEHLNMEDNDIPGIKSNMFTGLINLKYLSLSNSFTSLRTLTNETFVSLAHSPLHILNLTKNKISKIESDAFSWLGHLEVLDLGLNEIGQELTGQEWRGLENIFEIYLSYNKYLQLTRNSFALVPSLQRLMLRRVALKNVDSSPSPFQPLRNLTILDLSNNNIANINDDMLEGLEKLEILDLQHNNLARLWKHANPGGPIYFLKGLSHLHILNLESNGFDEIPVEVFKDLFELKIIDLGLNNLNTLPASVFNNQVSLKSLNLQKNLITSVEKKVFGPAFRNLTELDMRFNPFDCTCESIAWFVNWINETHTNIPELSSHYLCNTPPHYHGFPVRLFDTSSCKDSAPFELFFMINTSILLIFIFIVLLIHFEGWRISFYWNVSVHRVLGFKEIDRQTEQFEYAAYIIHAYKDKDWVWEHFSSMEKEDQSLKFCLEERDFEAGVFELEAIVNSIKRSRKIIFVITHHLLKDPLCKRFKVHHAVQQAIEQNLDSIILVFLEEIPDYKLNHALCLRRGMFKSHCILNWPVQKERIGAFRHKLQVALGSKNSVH
Toll-like receptor 5 (Homo sapiens), sequence (O60602 whole entry): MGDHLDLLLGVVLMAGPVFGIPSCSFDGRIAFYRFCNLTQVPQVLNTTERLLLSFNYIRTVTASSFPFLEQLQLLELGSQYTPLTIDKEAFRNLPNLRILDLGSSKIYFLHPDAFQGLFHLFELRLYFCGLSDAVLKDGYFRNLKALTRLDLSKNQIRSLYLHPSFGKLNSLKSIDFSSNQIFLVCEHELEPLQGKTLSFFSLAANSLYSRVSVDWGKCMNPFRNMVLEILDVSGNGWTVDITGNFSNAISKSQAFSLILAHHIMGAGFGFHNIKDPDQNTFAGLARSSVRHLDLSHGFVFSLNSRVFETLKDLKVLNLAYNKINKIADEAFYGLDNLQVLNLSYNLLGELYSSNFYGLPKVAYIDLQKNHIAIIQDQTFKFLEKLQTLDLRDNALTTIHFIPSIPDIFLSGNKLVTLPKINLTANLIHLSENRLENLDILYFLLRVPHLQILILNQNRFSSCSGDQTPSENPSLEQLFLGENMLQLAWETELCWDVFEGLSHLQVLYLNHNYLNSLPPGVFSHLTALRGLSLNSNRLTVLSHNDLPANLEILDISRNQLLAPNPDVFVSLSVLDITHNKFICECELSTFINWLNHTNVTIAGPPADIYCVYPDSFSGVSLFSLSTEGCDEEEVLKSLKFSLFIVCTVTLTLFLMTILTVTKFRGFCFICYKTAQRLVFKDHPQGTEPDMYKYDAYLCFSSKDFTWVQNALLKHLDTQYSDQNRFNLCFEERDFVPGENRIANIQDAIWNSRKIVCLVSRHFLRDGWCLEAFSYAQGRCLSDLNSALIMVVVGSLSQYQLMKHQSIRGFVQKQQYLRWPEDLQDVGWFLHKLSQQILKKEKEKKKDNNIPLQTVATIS

Take `CCCCc1nc2c(N)nc3ccccc3c2n1Cc1ccc(CN)cc1`: the result in [1], in data set [2], in [5], in [6] and in data set [7] was Active. Moreover, the inhibition result in data set [3] and in data set [4] was “Active” in each case. In addition, in the data set on HEK293, the Activity entry is reported as “Non-Toxic”.
In the case of `CCCCNc1nc(N)nc(C)c1Cc1ccccc1`, the result in [8], in data set [9], in data set [10], in data set [11], in data set [12] and in [13] was inactive.
